Fibroblast inh = blocks proliferation of human lung fibroblasts. LL 47 human lung fibroblast viability, ATP luminescence; active compounds read low. viability, % at 10 µM. AID 719. 1.1% of 85,000 active;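 active = viability at or below 50% in the single dose screen; inactive = viability above 50%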;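 note: compound exposure lasted 72 h before the ATP readout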
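Test system: LL 47 human lung fibroblasts / Incubation: 72 h compound exposure at 37 °C after overnight plating / Technique: luminescent ATP detection, CellTiter-Glo / Compound dosing: 0.1% DMSO in all compound wells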
bCat KO growth = beta-catenin-lacking colon tumor cell growth suppression; HCT116 beta-catenin knockout viability, CellTiter-Glo, 60 h; active compounds read low; viability, % at 10 µM; 1.5% of 140,000 active;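 active = viability at or under a set limit, the compound median less 4 SD, cut at about 6% in these data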
PTEN del growth = PTEN-deleted cell growth suppression. HCT116 PTEN-null viability, CellTiter-Glo, 60 h; active compounds read low. viability, % at 10 µM. 1.2% of 140,000 active;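 active = viability at or below a set limit, 4 SD under the median of all tested compounds, cut at about 3.7% in these data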;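 note: PTEN knockout HCT116 line with beta catenin targeted HCT116 as companion control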
H69AR growth 86K = blocks growth of human H69AR lung tumor cells; H69AR lung tumor viability, ATP luminescence, 72 h; active compounds read low; viability, % at 10 µM; 6% of 85,000 active;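 active = viability at or below 40%; inactive = viability above 40%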;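 note: multidrug resistant small cell line overexpressing MRP-1 efflux transporter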
HUVEC inhibit = human endothelial cell proliferation inhibition; HUVEC proliferation, CellTiter-Glo luminescence, 72 h; active compounds read low; viability, % at 10 µM (by protocol); 1.1% of 86,000 active;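 active = viability at or below 30%; inactive = viability above 30%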
A number is an active result. Only a selection was taken, and hits are over-represented in it overall.

`Cc1ccc2[nH]c3c(c2c1)CN(C(=O)CN1c2ccc(F)cc2CCC1C)CC3` (stereo unspecified) gave Fibroblast inh inactive, bCat KO growth inactive, PTEN del growth inactive, H69AR growth 86K 11 and HUVEC inhibit inactive.
Screening O=[N+]([O-])c1cccnc1N1CCC(c2cc(-c3ccc(Cl)cc3Cl)n[nH]2)CC1 returned Fibroblast inh inactive, bCat KO growth inactive, PTEN del growth inactive, H69AR growth 86K inactive and HUVEC inhibit inactive.
`C(=C\c1ccccc1)/CN1CCN(C(c2ccccc2)c2ccccc2)CC1` gave Fibroblast inh inactive, bCat KO growth inactive, PTEN del growth inactive, H69AR growth 86K 23 and HUVEC inhibit inactive.
CN(C)CCCn1c(SCC(=O)N2c3ccccc3Sc3ccccc32)nc2ccccc2c1=O was read as bCat KO growth 1.6 and PTEN del growth 1.7.
O=C(OC1C2CCC1C1CN(CCc3ccccc3)CC12)c1ccccc1 (stereo unspecified) was read as bCat KO growth inactive and PTEN del growth inactive.
Screening COc1ccccc1NC(=S)N1CCC(c2nc3cc(C)c(C)cc3[nH]2)CC1 returned bCat KO growth inactive and PTEN del growth inactive.
Screening Cc1cc(N/N=C/c2c(O)ccc3ccccc23)nc(-c2ccccc2O)n1 returned bCat KO growth 2.9 and PTEN del growth inactive.
`COc1cccc(-c2nnc(NC(C)=O)o2)c1` gave Fibroblast inh inactive, H69AR growth 86K inactive and HUVEC inhibit inactive.
Cc1cc(C(=O)Nc2sc3c(c2C#N)CCC(C(C)(C)C)C3)no1 (stereo unspecified) was read as Fibroblast inh inactive, bCat KO growth inactive, PTEN del growth inactive, H69AR growth 86K 22.6 and HUVEC inhibit inactive.
`Cc1c(Cl)cccc1NC(=S)N1CCN(Cc2ccc3c(c2)OCO3)CC1` gave bCat KO growth inactive and PTEN del growth inactive.
Screening COC(=O)c1[nH]c2cc(OC)ccc2c1NC(=O)c1nonc1C returned Fibroblast inh inactive, bCat KO growth inactive, PTEN del growth inactive, H69AR growth 86K 30 and HUVEC inhibit inactive.
For CCOC(=O)C1=C(O)/C(=C\c2ccc(CNS(=O)(=O)c3ccc(Br)cc3)o2)N=C1C the results were bCat KO growth inactive and PTEN del growth inactive.
O=C1CSC(c2cn(-c3ccccc3)nc2-c2cc3ccccc3oc2=O)N1Cc1ccccc1 (stereo unspecified) was read as Fibroblast inh inactive, bCat KO growth inactive, PTEN del growth inactive, H69AR growth 86K 24.3 and HUVEC inhibit inactive.
For CCCCn1cnc2cc(NCc3ccncc3)ccc21 the results were Fibroblast inh inactive, bCat KO growth inactive, PTEN del growth inactive, H69AR growth 86K inactive and HUVEC inhibit inactive.
Screening CCN1CCN(c2ccc(NC(=O)c3ccc4c(c3)[nH]c(=O)n4Cc3ccc(F)cc3)cc2)CC1 returned bCat KO growth 3.4 and PTEN del growth 1.8.
For O=C(Nc1ccc(Cl)cc1)/C(=C/c1cccc(O)c1)c1nc2ccccc2s1 the results were bCat KO growth 2.2 and PTEN del growth 1.9.
For CCOc1ccccc1NC(=O)Cn1nnc(C(=O)NCc2ccco2)c1N the results were Fibroblast inh inactive, bCat KO growth inactive, PTEN del growth inactive, H69AR growth 86K 26 and HUVEC inhibit inactive.
`CCCc1cc(=O)[nH]c(Nc2ccc(N3CCCCC3)cc2)n1` gave Fibroblast inh inactive, bCat KO growth inactive, PTEN del growth inactive, H69AR growth 86K inactive and HUVEC inhibit inactive.
Screening CCCN(CCC)C(=O)CCSCCC(=O)N(CCC)CCC returned bCat KO growth inactive and PTEN del growth inactive.
For C1CCN(c2c3c(nc4nnnn24)CCCC3)CC1 the results were Fibroblast inh inactive, bCat KO growth inactive, PTEN del growth inactive, H69AR growth 86K inactive and HUVEC inhibit inactive.
`COc1cccc(C(=O)Oc2cc3c4c(c2)C(C)=CC(C)(C)N4C(=O)C3=O)c1` gave bCat KO growth inactive and PTEN del growth inactive.
CCN(CC)CCNc1ncnc2c1sc1nc(N3CCOCC3)c3c(c12)CC(C)(C)SC3 was read as Fibroblast inh 2.6, bCat KO growth 1.6, PTEN del growth 1.5, H69AR growth 86K 2.6 and HUVEC inhibit 7.2.
`Cc1c(N(C)C)nc2ccccc2c1N` gave bCat KO growth inactive and PTEN del growth inactive.
C[C@](N)(Cc1ccc(O)c(O)c1)C(=O)O was read as Fibroblast inh inactive, bCat KO growth 6.1, PTEN del growth inactive, H69AR growth 86K inactive and HUVEC inhibit inactive.
`CN(C1CCCCC1)S(=O)(=O)c1cccc(C(=O)OCC(=O)NC2CCCc3ccccc32)c1` (stereo unspecified) gave bCat KO growth inactive and PTEN del growth inactive.
`O=C(NCc1ccccc1Cl)c1cccc(C(F)(F)F)c1` gave bCat KO growth inactive and PTEN del growth inactive.
For Cc1cc(C)n(-c2nc3c(c(=O)[nH]c(=O)n3C)n2Cc2ccccc2)n1 the results were Fibroblast inh inactive, bCat KO growth inactive, PTEN del growth inactive, H69AR growth 86K inactive and HUVEC inhibit inactive.
CN1CCN(c2ccc(NC(=O)Cc3ccccc3)cc2)CC1 was read as Fibroblast inh inactive, bCat KO growth inactive, PTEN del growth inactive, H69AR growth 86K inactive and HUVEC inhibit inactive.
For CCN(CC)CCNC(=O)c1c(C)n(-c2ccccc2)c2cc(Br)c(OC)cc12 the results were Fibroblast inh inactive, bCat KO growth inactive, PTEN del growth inactive, H69AR growth 86K 25.4 and HUVEC inhibit 6.1.
For CCOc1ccc(-n2c(O)c(/C=N/NC(=O)C3COc4ccccc4O3)c3ccccc3c2=O)cc1 (stereo unspecified) the results were bCat KO growth inactive and PTEN del growth inactive.
Screening COc1ccc(/C=C2/CCc3ccccc3C2=O)cc1OC returned bCat KO growth inactive and PTEN del growth inactive.
`O=C(O)CC/C(=N\NC(=O)c1ccccc1Br)c1ccccc1` gave bCat KO growth inactive and PTEN del growth inactive.
For NC(=S)N/N=C/c1ccc(-c2ccc(Cl)c(Cl)c2)o1 the results were Fibroblast inh inactive, bCat KO growth inactive, PTEN del growth inactive, H69AR growth 86K inactive and HUVEC inhibit inactive.
N#CC1=C(N)Oc2cc(O)ccc2C1c1cccs1 (stereo unspecified) was read as Fibroblast inh inactive, bCat KO growth inactive, PTEN del growth inactive, H69AR growth 86K inactive and HUVEC inhibit inactive.
For Cc1ccc(S(=O)(=O)Oc2ccc(C3C4=C(CCCC4=O)N(CCC(=O)O)C4=C3C(=O)CCC4)cc2Cl)cc1 the results were bCat KO growth inactive and PTEN del growth inactive.
`CC(CC(C)C(=O)Nc1ccccc1C(C)(C)C)C(=O)O` (stereo unspecified) gave Fibroblast inh inactive, bCat KO growth inactive, PTEN del growth inactive, H69AR growth 86K inactive and HUVEC inhibit inactive.
`CC(=O)Nc1ccc(S(=O)(=O)N2CCOCC2)cc1` gave Fibroblast inh inactive, bCat KO growth inactive, PTEN del growth inactive, H69AR growth 86K inactive and HUVEC inhibit inactive.
`C/C=C/COC(=O)c1[nH]c2c(c1C)C(=O)CC(c1ccc(N(C)C)cc1)C2` (stereo unspecified) gave Fibroblast inh inactive, bCat KO growth inactive, PTEN del growth inactive, H69AR growth 86K 29 and HUVEC inhibit inactive.
Screening COc1cccc(-c2nc(-c3ccc(NC(=O)c4cccnc4)cc3)no2)c1 returned Fibroblast inh inactive, bCat KO growth inactive, PTEN del growth inactive, H69AR growth 86K 26 and HUVEC inhibit inactive.

Screening results (PubChem)
